# Compound activity deposited in PubChem by several laboratories.
# A selection: hits, their analogues and other compounds. The true share with any hit is near 2.4%.
# CSN deneddyl inh: inhibitors of human CSN-mediated cullin deneddylation | Q92905 | Purified CSN, SCF-Nedd8-OG deneddylation, fluorescence polarization | inhibition, % at 12.5 µM | 0.38% of 360,000 active;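 active means pattern-corrected inhibition above about 35%, with an unprinted fluorescence ratio check between 0.5 and 1.5, limit read from the data, passing the limit was not always enough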;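 further: 0% = enzyme with substrate and 100% = substrate without enzyme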
#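 Test system: purified human Csn5 enzyme expressed in HEK293T cells. Amount: 0.24 nM enzyme. Reagent: SCFSkp2-Nedd8OG substrate at 10 nM final. Schedule: 90 min incubation of compound, enzyme and substrate at room temperature. Detection: fluorescence polarization. Read-out: % inhibition of substrate cleavage by Csn5.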
# Neddyl block: blocks human cullin neddylation; P61081+Q13564; TR-FRET cullin neddylation, biochemical; inhibition, % at 25 µM; 0.58% of 360,000 active; AID 651699; in the data active means inhibition above about 36%
# Rpn11 inh: inhibitors of human proteasome Rpn11; O00487; human 26S proteasome, Ub4-pepOG fluorescence polarization; 20S core pre-blocked with epoxomicin; 0.59% of 360,000 active; inhibition, % at 20 µM;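 active means inhibition at 20 µM, scaled to each plate's controls, above about 33%, limit read from the data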
# Rin1 Abl inh: inhibitors of human Rin1-Abl protein interaction. P00519+Q13671. TR-FRET Rin1/Abl binding, biochemical. inhibition, % at 7.35 µM. 0.4% of 360,000 active. AID 588664; in the data active means inhibition above about 5%, passing the limit was not always enough
# HNF4A DNA FP: change in binding of human HNF4 alpha to DNA; HNF4a-FITC DNA binding, fluorescence polarization, 1 h; activity change, % at 10 µM; 0.3% of 360,000 active; AID 1224865; P41235; in the data active means activity change above about 30%, passing the limit was not always enough
# Target sequence (P41235 whole entry, looked up): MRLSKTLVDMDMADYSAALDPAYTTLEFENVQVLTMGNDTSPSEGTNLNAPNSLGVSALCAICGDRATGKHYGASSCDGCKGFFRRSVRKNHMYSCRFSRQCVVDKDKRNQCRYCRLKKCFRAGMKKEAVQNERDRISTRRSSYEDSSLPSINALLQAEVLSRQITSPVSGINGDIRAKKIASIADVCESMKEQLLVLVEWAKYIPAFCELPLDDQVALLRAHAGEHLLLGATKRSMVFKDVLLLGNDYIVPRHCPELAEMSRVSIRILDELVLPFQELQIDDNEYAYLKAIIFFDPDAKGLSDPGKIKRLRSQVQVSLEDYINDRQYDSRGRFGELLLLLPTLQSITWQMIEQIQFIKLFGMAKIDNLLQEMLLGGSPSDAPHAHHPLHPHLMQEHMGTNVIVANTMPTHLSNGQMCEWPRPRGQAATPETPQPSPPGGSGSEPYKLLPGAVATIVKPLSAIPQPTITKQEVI
# TPT1 inhibitor: C. albicans TPT1 enzyme inhibition | inhibition, % at 5 µM | 0.81% of 300,000 active | recombinant caTPT1, FP RNA substrate dephosphorylation;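 active means inhibition above the mean of all tested compounds plus 3 SD, set per screening campaign, cut at about 24% in these data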;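 further: plate controls were DMSO alone for no effect and ferristatin control at 100 nM for full effect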
# Rpn11 confirm: Rpn11 inhibition confirmation, single concentration. shares compounds with Rpn11 inh. 29% of 1,900 active. inhibition, % at 20 µM. AID 602318. purified human 26S proteasome, Ub4-pepOG fluorescence polarization; proteasome pretreated with epoxomicin
# MMP-2 counter-1: blocks human MMP-2, flagging nonselective RPN11 hits; recombinant MMP-2, FRET peptide cleavage fluorescence; inhibition, % at 20 µM; shares compounds with Rpn11 inh; 4% of 1,900 active;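 further: human MMP-2 activated beforehand with APMA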
# Thrombin FP: counter-screen for RPN11 inhibitors: inhibition of bovine thrombin | shares compounds with Rpn11 inh | bovine thrombin cleavage of Ub4-pepOG, fluorescence polarization | inhibition, % at 20 µM | 13% of 1,900 active;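 active means mean inhibition at least 40% at 20 µM, or signal 3 deviations below plate average, so some actives read negative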;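 further: plate controls were thrombin with DMSO for no effect and buffer wells lacking thrombin for full effect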
# CSN5 deneddyl: validation of inhibitors of human CSN-mediated cullin deneddylation. shares compounds with CSN deneddyl inh. Csn5 deneddylation of SCF-Nedd8OG, fluorescence polarization, 90 min. inhibition, % at 16.6 µM. 62% of 540 active; in the data active means inhibition above about 50%;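 further: 0% = DMSO with enzyme and 100% = no enzyme wells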
# MMP-2 counter-2: MMP-2 (human) inhibition, counter-screen for CSN hits; shares compounds with CSN deneddyl inh; recombinant MMP-2, FRET substrate fluorescence, 60 min; inhibition, % at 16.6 µM; 33% of 540 active; AID 720655;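 active means corrected plate-normalized z-score of 5 or more, or -5 or less, or inhibition of 15% or more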;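 further: plate controls were DMSO wells with enzyme for no effect and buffer wells lacking MMP-2 for full effect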
# Thrombin cntr: blocks bovine thrombin in a CSN deneddylation counter-screen; shares compounds with CSN deneddyl inh; bovine thrombin cleavage of Ub4-pepOG, fluorescence polarization; inhibition, % at 16.6 µM; 49% of 540 active; AID 720656;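 active means inhibition at or above a set limit, with a fluorescence interference ratio between 0.5 and a set maximum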
# HNF4A confirm: change in binding of human HNF4 alpha to DNA, retest | shares compounds with HNF4A DNA FP | HNF4A-FITC DNA binding, fluorescence polarization, 1 h | activity change, % at 12.5 µM | 99% of 210 active; call rule not given here
# * hit, by the source's call; nt = no result given. Unless noted, no stated cut-off is given here; in the data, active means inhibition above about 40%; inactive means the rest.
SMILES,CSN deneddyl inh,Neddyl block,Rpn11 inh,Rin1 Abl inh,HNF4A DNA FP,TPT1 inhibitor,Rpn11 confirm,MMP-2 counter-1,Thrombin FP,CSN5 deneddyl,MMP-2 counter-2,Thrombin cntr,others
NC(=O)C1=C[C@H](C2CCCCC2)C[C@H](OCc2ccc(CO)cc2)O1,1,7,-6,3,0,-2,nt,nt,nt,nt,nt,nt,
COc1cc(C)c2c(c1C=O)Oc1c(c(C)c(O)c3c1C(O)OC3=O)OC2=O (stereo not drawn),38*,2,41*,2,-47,4,25,21,14,50,13,8,
COc1cc(/C=C/c2nc3ccccc3s2)cc(OC)c1O,8,nt,47*,0,10,16,4,-19,10,nt,nt,nt,
COc1ccc(OC)c(NC(=O)CCn2ccnc2)c1,-4,-2,-2,-1,-2,-2,nt,nt,nt,nt,nt,nt,
Cc1ccc(/C=N/NC(=O)c2ccoc2C)o1,-10,-11,-3,2,-2,0,nt,nt,nt,nt,nt,nt,
Cc1ccc(OCc2ccc(C(=O)Nc3cc(C)on3)o2)c([N+](=O)[O-])c1,6,2,11,-5,-2,-1,nt,nt,nt,nt,nt,nt,
O=C1/C(=C/c2ccco2)CCc2ccccc21,4,2,7,-1,5,6,nt,nt,nt,nt,nt,nt,
CCOC(=O)c1[nH]c2ccc(C)cc2c1N,3,22,5,1,-1,3,nt,nt,nt,nt,nt,nt,
CCN(CC)C(=O)c1ccc(CS(=O)(=O)Cc2ccccc2)cc1,0,8,6,-2,1,nt,nt,nt,nt,nt,nt,nt,
O=C(N/N=C/c1cc(Cl)ccc1O)c1ccc(Br)cc1,44*,27,166*,-1,-2,13,177*,9,16,32,39*,16*,
Cc1nc(SCc2nc3cc(Cl)c(F)cc3[nH]2)c2oc3ccccc3c2n1,36*,-454,75*,-4,6,nt,64*,-7,36,86*,-4,14,
CC1=NN(C(=O)c2ccc(Cn3ccc([N+](=O)[O-])n3)cc2)C(O)(C(F)(F)F)C1 (stereo not drawn),1,-7,3,1,4,-5,nt,nt,nt,nt,nt,nt,
Cc1ccc(C)c(NC(=O)CN2C(=O)NC(C)(c3ccc4c(c3)OCCO4)C2=O)c1 (stereo not drawn),6,-2,-3,5,1,nt,nt,nt,nt,nt,nt,nt,
N#CCC(=O)Nc1ccc(C(=O)OCC(=O)NC(=O)NCc2ccco2)cc1,36*,5,45*,5,34*,nt,28,41*,28,nt,nt,nt,HNF4A confirm=40*
Cc1c2cc[n+](CCN3CCCCC3)cc2c(C)c2c1[nH]c1ccc(O)cc12,100*,-6,90*,-11,49,nt,69*,42*,20,-31,93*,40*,
CS(=O)(=O)C1=NSC2=NC(=O)/C(=C\c3cccn3-c3ccc(Cl)cc3)C(=N)N21,100*,-16,47*,-1,8,6,77*,39,120*,-75,26*,50*,
